{"source": "ChEMBL document CHEMBL4261600", "about": "(Eur J Med Chem, 2018)", "key": {"[1]": {"molecular_target": "Calcium/calmodulin-dependent protein kinase kinase 1 (Homo sapiens) (UniProt Q8N5S9)", "sequence (Q8N5S9 whole entry, looked up, the tested form may be a part)": "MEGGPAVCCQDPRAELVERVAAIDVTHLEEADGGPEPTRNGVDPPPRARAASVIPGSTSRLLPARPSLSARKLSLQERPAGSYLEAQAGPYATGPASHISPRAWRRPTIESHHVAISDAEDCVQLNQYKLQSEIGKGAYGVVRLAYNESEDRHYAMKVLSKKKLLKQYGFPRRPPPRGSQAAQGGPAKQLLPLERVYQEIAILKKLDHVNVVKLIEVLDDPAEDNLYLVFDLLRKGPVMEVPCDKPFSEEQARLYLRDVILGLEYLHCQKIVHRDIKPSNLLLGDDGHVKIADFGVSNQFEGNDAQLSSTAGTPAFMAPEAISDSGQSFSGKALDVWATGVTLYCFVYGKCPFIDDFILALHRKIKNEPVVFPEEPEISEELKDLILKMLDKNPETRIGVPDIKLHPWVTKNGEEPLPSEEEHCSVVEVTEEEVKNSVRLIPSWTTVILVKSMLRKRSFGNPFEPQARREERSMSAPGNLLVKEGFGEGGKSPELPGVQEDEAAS", "assay": "Binding affinity to wild-type human partial length CAMKK1 (R65 to E414 residues) expressed in bacterial expression system assessed as remaining unbound target protein level at 1000 nM by Kinomescan method relative to control"}, "[2]": {"molecular_target": "Activin receptor type-2A (Homo sapiens) (UniProt P27037)", "assay": "Binding affinity to wild-type human ACVR2A (V171 to T499 residues) expressed in bacterial expression system assessed as remaining unbound target protein level at 1000 nM by Kinomescan method relative to control", "summary_of_the_method": "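Single-point competition binding screen across a panel of 468 kinases and mutants, with the inhibitor at 1 μM. Binding is read out as percent of a DMSO control, and targets below 1 percent control were classed as strong binders.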"}, "[3]": {"molecular_target": "Dual specificity tyrosine-phosphorylation-regulated kinase 1B (Homo sapiens) (UniProt Q9Y463)", "sequence (Q9Y463 whole entry, looked up, the tested form may be a part)": "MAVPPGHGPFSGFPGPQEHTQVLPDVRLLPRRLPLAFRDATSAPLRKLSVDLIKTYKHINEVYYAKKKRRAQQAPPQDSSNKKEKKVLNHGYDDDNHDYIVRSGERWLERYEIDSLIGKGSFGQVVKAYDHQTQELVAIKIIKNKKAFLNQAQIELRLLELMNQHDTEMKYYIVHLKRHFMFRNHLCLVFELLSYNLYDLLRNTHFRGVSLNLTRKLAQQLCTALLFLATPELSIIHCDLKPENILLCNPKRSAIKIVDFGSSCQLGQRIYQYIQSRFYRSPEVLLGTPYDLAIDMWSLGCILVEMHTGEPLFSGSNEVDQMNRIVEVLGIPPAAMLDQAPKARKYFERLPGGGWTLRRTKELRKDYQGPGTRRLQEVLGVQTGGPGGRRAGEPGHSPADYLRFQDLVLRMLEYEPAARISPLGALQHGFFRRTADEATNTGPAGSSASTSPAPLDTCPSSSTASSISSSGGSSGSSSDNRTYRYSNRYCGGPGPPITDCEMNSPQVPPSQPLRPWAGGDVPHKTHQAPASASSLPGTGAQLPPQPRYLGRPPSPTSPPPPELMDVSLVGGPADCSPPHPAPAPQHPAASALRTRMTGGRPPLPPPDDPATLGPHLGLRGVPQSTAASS", "assay": "Binding affinity to wild-type human full length DYRK1B (M1 to S629 residues) expressed in bacterial expression system assessed as remaining unbound target protein level at 1000 nM by Kinomescan method relative to control", "summary_of_the_method": "(§1)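 KINOMEscan competition binding profile across a panel of 468 kinases and mutants, with the inhibitor tested at a single concentration of 1 μM. Binding is reported as percent of control, meaning signal relative to a DMSO control.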"}, "[4]": {"molecular_target": "Serine/threonine-protein kinase SBK1 (Homo sapiens) (UniProt Q52WX2)", "assay": "Binding affinity to wild-type human partial length SBK1 (P23 to P348 residues) expressed in mammalian expression system assessed as remaining unbound target protein level at 1000 nM by Kinomescan method relative to control"}, "[5]": {"assay": "MRT (0 to t) in Sprague-Dawley rat at 3 mg/kg, iv by LC-MS/MS analysis", "assay_type": "ADME, organism-based", "conditions": "in vivo"}, "[6]": {"assay": "Oral bioavailability in mouse at 10 mg/kg by LC-MS/MS analysis", "assay_type": "ADME, organism-based", "conditions": "in vivo"}, "[7]": {"molecular_target": "Death-associated protein kinase 3 (Homo sapiens) (UniProt O43293)", "assay": "Binding affinity to wild-type human partial length DAPK3 (M1 to A277 residues) expressed in bacterial expression system assessed as remaining unbound target protein level at 1000 nM by Kinomescan method relative to control", "summary_of_the_method": "(§2)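 KINOMEscan binding panel of 468 kinases/mutants. Inhibitor was tested at a single concentration of 1 μM. Binding is reported as percent of control, defined relative to a DMSO control.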"}, "[8]": {"molecular_target": "Serine/threonine-protein kinase 33 (Homo sapiens) (UniProt Q9BYT3)", "assay": "Binding affinity to wild-type human full length STK33 (M1 to L514 residues) expressed in bacterial expression system assessed as remaining unbound target protein level at 1000 nM by Kinomescan method relative to control", "summary_of_the_method": "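Profiled in a KINOMEscan binding panel with the inhibitor at a single concentration of 1 μM. Binding to each kinase was read out as percent of control, relative to a DMSO control. Strong binders were defined as those with a percent control value below 1.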"}, "[9]": {"molecular_target": "Calcium-dependent protein kinase 1 (Plasmodium falciparum) (UniProt P62344)", "assay": "Binding affinity to wild-type Plasmodium falciparum full length CDPK1 (M1 to S524 residues) expressed in mammalian expression system assessed as remaining unbound target protein level at 1000 nM by Kinomescan method relative to control", "summary_of_the_method": "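KINOMEscan competitive binding profile at 1 μM inhibitor. Remaining target binding reported as percent of DMSO control.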"}, "[10]": {"test_system": "Proto-oncogene tyrosine-protein kinase receptor Ret (Homo sapiens), P07949 [M918T]", "sequence (P07949 whole entry M918T, the tested form may be a part)": "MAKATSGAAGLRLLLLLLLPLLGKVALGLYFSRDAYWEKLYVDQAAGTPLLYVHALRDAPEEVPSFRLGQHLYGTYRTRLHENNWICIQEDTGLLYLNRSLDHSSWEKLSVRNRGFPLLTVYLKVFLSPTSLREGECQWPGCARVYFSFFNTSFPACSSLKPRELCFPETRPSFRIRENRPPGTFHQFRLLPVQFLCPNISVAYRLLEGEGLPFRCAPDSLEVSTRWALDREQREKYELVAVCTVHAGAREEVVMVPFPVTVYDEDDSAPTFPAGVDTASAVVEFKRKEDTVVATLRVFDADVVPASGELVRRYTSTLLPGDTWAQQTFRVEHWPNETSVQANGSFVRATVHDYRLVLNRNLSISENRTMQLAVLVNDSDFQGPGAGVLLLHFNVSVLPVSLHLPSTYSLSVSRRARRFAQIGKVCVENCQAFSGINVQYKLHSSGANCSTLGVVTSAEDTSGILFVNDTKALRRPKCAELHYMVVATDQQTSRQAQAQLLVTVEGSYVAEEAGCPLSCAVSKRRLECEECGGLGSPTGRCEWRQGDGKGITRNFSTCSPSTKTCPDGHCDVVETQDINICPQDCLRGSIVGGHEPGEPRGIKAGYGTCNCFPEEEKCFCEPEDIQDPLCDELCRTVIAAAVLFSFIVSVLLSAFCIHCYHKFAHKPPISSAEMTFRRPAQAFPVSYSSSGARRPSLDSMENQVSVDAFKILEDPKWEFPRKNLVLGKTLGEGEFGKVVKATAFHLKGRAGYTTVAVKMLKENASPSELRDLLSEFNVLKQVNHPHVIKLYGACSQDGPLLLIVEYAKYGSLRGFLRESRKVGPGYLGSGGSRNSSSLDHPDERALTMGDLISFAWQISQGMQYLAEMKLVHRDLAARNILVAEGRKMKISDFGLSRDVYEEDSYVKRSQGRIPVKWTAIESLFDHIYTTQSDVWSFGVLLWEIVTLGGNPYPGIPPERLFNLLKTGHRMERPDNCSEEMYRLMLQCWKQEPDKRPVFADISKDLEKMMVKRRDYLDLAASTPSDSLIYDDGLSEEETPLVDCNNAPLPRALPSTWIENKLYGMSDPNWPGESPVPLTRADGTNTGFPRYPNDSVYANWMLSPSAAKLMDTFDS", "assay": "Binding affinity to human partial length RET M918T mutant (E713 to D1014 residues) expressed in bacterial expression system assessed as remaining unbound target protein level at 1000 nM by Kinomescan method relative to control", "summary_of_the_method": "(§3)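 KINOMEscan competition-binding profiling across the panel of 468 kinases and mutants, with inhibitor tested at 1 μM. Binding is expressed as percent of control, with DMSO as the reference control.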"}, "Homo sapiens": {"organism": "Homo sapiens", "assay": "Selectivity ratio of IC50 for recombinant GST-tagged human CDK3/cyclin E1 to IC50 for recombinant full length His-tagged human CDK9/CyclinT1"}, "[11]": {"molecular_target": "Serine/threonine-protein kinase PAK 4 (Homo sapiens) (UniProt O96013)", "assay": "Binding affinity to wild-type human partial length PAK4 (Q144 to R438 residues) expressed in bacterial expression system assessed as remaining unbound target protein level at 1000 nM by Kinomescan method relative to control", "summary_of_the_method": "as §2"}, "[12]": {"molecular_target": "Mitogen-activated protein kinase kinase kinase kinase 4 (Homo sapiens) (UniProt O95819)", "assay": "Binding affinity to wild-type human partial length MAP4K4 (M1 to R310 residues) expressed in bacterial expression system assessed as remaining unbound target protein level at 1000 nM by Kinomescan method relative to control", "summary_of_the_method": "as §2"}, "[13]": {"molecular_target": "Serine/threonine-protein kinase ULK2 (Homo sapiens) (UniProt Q8IYT8)", "assay": "Binding affinity to wild-type human partial length ULK2 (M1 to S301 residues) expressed in mammalian expression system assessed as remaining unbound target protein level at 1000 nM by Kinomescan method relative to control"}, "[14]": {"test_system": "Receptor-type tyrosine-protein kinase FLT3 (Homo sapiens), P36888 [R834Q]", "assay": "Binding affinity to human partial length FLT3 R834Q mutant (V592 to Y969 residues) expressed in mammalian expression system assessed as remaining unbound target protein level at 1000 nM by Kinomescan method relative to control", "summary_of_the_method": "as §3"}, "[15]": {"molecular_target": "Macrophage-stimulating protein receptor (Homo sapiens) (UniProt Q04912)", "sequence (Q04912 25-304 limits assumed)": "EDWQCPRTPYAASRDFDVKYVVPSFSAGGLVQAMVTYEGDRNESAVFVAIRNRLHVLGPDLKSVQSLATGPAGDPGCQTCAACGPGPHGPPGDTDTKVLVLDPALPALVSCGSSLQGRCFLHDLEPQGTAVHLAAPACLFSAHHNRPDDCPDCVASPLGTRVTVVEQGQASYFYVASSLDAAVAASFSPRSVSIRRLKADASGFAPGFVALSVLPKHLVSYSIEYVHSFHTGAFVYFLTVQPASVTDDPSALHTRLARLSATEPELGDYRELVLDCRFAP", "sequence (Q04912 310-1400 limits assumed)": "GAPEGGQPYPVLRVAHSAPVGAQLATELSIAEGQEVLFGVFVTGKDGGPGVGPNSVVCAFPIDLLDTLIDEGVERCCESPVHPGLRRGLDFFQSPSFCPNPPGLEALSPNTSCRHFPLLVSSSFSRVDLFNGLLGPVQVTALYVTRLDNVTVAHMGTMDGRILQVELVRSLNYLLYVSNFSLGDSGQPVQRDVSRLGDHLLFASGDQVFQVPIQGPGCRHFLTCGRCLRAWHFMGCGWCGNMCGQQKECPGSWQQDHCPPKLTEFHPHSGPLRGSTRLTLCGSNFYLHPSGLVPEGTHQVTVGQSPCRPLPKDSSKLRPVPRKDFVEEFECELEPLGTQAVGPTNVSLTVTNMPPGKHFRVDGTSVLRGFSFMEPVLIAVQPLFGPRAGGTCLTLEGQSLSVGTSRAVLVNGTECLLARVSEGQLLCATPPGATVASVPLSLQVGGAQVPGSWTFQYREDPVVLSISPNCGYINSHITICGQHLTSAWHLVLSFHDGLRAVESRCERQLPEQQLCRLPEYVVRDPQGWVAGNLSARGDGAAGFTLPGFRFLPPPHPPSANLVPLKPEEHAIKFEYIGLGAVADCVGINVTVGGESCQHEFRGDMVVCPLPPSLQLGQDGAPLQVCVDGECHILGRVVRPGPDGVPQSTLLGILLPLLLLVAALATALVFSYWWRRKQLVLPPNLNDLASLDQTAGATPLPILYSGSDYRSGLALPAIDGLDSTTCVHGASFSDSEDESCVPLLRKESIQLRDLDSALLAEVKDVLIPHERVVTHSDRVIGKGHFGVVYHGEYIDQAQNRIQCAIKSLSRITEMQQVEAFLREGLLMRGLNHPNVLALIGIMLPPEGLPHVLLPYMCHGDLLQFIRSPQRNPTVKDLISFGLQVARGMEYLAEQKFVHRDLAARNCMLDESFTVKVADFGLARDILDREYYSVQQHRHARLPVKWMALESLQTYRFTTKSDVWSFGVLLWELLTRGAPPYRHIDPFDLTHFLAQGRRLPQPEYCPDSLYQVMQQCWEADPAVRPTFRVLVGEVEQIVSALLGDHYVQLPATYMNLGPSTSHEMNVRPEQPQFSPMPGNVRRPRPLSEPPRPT", "assay": "Binding affinity to wild-type human partial length MST1R (I1057 to L1363 residues) expressed in bacterial expression system assessed as remaining unbound target protein level at 1000 nM by Kinomescan method relative to control"}, "[16]": {"molecular_target": "Ephrin type-A receptor 7 (Homo sapiens) (UniProt Q15375)", "sequence (Q15375 28-998 limits assumed)": "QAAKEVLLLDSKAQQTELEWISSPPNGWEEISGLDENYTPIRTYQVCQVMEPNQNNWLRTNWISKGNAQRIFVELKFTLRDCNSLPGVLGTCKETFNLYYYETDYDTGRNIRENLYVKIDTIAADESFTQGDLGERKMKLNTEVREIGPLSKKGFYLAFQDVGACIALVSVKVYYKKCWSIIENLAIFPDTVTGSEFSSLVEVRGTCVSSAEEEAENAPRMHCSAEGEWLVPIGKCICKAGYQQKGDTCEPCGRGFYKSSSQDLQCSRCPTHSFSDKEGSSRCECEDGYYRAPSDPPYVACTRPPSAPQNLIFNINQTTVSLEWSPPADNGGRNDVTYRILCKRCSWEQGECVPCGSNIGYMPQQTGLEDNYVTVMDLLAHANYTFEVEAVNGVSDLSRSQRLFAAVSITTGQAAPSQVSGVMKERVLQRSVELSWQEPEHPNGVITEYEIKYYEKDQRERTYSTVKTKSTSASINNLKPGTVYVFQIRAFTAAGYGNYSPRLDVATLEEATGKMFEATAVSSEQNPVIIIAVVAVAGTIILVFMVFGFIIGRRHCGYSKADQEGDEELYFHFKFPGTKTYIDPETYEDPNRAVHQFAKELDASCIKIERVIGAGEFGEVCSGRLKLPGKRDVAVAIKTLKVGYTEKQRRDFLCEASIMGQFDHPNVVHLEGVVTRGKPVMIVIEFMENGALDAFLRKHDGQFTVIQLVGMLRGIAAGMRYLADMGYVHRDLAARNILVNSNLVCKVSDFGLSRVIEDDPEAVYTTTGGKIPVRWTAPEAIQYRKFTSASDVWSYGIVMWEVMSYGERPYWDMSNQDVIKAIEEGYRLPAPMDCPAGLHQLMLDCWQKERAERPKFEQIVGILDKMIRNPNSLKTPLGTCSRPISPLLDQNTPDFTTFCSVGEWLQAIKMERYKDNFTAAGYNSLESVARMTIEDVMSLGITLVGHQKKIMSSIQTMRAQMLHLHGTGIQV", "assay": "Binding affinity to wild-type human partial length EPHA7 (Y608 to S912 residues) expressed in bacterial expression system assessed as remaining unbound target protein level at 1000 nM by Kinomescan method relative to control", "summary_of_the_method": "as §2"}, "[17]": {"test_system": "Mycobacterium tuberculosis", "assay": "Binding affinity to wild-type Mycobacterium tuberculosis partial length PKNB (M1 to G279 residues) expressed in mammalian expression system assessed as remaining unbound target protein level at 1000 nM by Kinomescan method relative to control", "summary_of_the_method": "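KINOMEscan competition binding panel run at 1 μM inhibitor; binding reported as percent of DMSO control (remaining target bound versus vehicle).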"}, "[18]": {"molecular_target": "Ribosomal protein S6 kinase alpha-6 (Homo sapiens) (UniProt Q9UK32)", "assay": "Binding affinity to wild-type human partial length N-terminal RSK4 kinase domain 1 (M1 to E397 residues) expressed in mammalian expression system assessed as remaining unbound target protein level at 1000 nM by Kinomescan method relative to control", "summary_of_the_method": "as §2"}, "[19]": {"molecular_target": "Insulin receptor (Homo sapiens) (UniProt P06213)", "assay": "Binding affinity to wild-type human partial length INSR (P997 to E1318 residues) expressed in mammalian expression system assessed as remaining unbound target protein level at 1000 nM by Kinomescan method relative to control", "summary_of_the_method": "as §2"}, "[20]": {"molecular_target": "Mitogen-activated protein kinase 8 (Homo sapiens) (UniProt P45983)", "sequence (P45983 whole entry, the tested form may be a part)": "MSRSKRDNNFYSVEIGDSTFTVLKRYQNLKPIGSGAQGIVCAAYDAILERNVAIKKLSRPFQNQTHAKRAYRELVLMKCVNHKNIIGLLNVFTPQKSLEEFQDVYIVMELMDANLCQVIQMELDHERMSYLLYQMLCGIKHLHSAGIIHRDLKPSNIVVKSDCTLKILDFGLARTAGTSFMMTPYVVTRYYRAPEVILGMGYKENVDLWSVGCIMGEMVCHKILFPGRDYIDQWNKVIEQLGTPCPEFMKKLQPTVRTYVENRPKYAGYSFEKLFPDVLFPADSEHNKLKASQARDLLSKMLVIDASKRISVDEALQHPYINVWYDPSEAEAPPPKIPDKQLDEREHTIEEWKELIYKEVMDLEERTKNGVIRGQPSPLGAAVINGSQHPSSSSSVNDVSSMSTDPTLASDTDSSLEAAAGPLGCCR", "assay": "Binding affinity to wild-type human full length JNK1 (M1 to Q384 residues) expressed in mammalian expression system assessed as remaining unbound target protein level at 1000 nM by Kinomescan method relative to control", "summary_of_the_method": "as §1"}}}
{"smiles": "COCCN[C@H]1CC[C@H](Nc2cc(-c3csc(NCC4(C#N)CCOCC4)n3)c(Cl)cn2)CC1", "values": [{"measurement": "Activity", "setting": "[1]", "result": 84, "unit": "%"}, {"measurement": "Activity", "setting": "[2]", "result": 100, "unit": "%"}, {"measurement": "Activity", "setting": "[3]", "result": 0.35, "unit": "%"}, {"measurement": "Activity", "setting": "[4]", "result": 75, "unit": "%"}, {"measurement": "MRT last", "setting": "[5]", "result": 4.69, "unit": "h"}, {"measurement": "bioavailability", "setting": "[6]", "result": 45, "unit": "%"}, {"measurement": "Activity", "setting": "[7]", "result": 63, "unit": "%"}, {"measurement": "Activity", "setting": "[8]", "result": 78, "unit": "%"}, {"measurement": "Activity", "setting": "[9]", "result": 77, "unit": "%"}, {"measurement": "Activity", "setting": "[10]", "result": 90, "unit": "%"}, {"measurement": "Ratio IC50", "setting": "Homo sapiens", "result": "> 1000"}, {"measurement": "Activity", "setting": "[11]", "result": 91, "unit": "%"}, {"measurement": "Activity", "setting": "[12]", "result": 91, "unit": "%"}, {"measurement": "Activity", "setting": "[13]", "result": 100, "unit": "%"}, {"measurement": "Activity", "setting": "[14]", "result": 100, "unit": "%"}, {"measurement": "Activity", "setting": "[15]", "result": 92, "unit": "%"}, {"measurement": "Activity", "setting": "[16]", "result": 94, "unit": "%"}, {"measurement": "Activity", "setting": "[17]", "result": 84, "unit": "%"}, {"measurement": "Activity", "setting": "[18]", "result": 94, "unit": "%"}, {"measurement": "Activity", "setting": "[19]", "result": 94, "unit": "%"}, {"measurement": "Activity", "setting": "[20]", "result": 4.8, "unit": "%"}]}
